Laboratory results published in ChEMBL document CHEMBL5500359, “Identification of a new bisindolinone arresting IGROV1 cells proliferation” (Eur J Med Chem, 2024).

Legend:
Melanoma cell line [1] = assay: Cell growth inhibition of human Melanoma cells incubated for 48 hrs by SRB assay; assay type: functional
Procedure, shortened: (§1)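 NCI-60 five-concentration screen: lines seeded 5×10^3–4×10^4 cells/well depending on line; compound diluted in fresh medium at scalar concentrations 0–100 or 0–1000 μM; 48 h exposure, in situ fixation, sulforhodamine B protein staining, optical density read; GI50, TGI and LC50 per NCI procedures; panel mean = mean graph midpoint.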

Breast cancer cell line [2] = assay: Cytostatic activity against human Breast cancer cells incubated for 48 hrs by SRB assay; assay type: functional; procedure, shortened: as §1
NSCLC = assay: Cell growth inhibition of human NSCLC cells incubated for 48 hrs by SRB assay; assay type: functional; procedure, shortened: as §1
Renal cancer cell line [3] = assay: Cytostatic activity against human Renal cancer cells incubated for 48 hrs by SRB assay; assay type: functional; procedure, shortened: as §1
[4] = Cytostatic activity against human Leukemia cancer cells incubated for 48 hrs by SRB assay; assay type: functional, Leukemia cell; procedure, shortened: as §1
CNS carcinoma cell [5] = assay: Cell growth inhibition of human CNS carcinoma cells incubated for 48 hrs by SRB assay; assay type: functional; procedure, shortened: as §1
Colon carcinoma cell [6] = assay: Cytotoxicity against human Colon carcinoma cells incubated for 48 hrs by SRB assay; assay type: functional; procedure, shortened: as §1
[7] = tested on: Panel NCI-60 (60 carcinoma cell lines); assay: Cell growth inhibition of human Panel NCI-60 (60 carcinoma cell lines) incubated for 48 hrs by SRB assay; assay type: functional; procedure, shortened: as §1
Ovarian cancer cell line [8] = assay: Cytostatic activity against human Ovarian cancer cells incubated for 48 hrs by SRB assay; assay type: functional; procedure, shortened: as §1
[9] = Cell growth inhibition of human Leukemia cancer cells incubated for 48 hrs by SRB assay; assay type: functional; procedure, shortened: as §1
Renal cancer cell line [10] = assay: Cell growth inhibition of human Renal cancer cells incubated for 48 hrs by SRB assay; assay type: functional; procedure, shortened: as §1
Breast cancer cell line [11] = assay: Cell growth inhibition of human Breast cancer cells incubated for 48 hrs by SRB assay; assay type: functional; details: read-out: LC50 (the source's name)
Procedure, shortened: (§2)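 NCI DTP five-concentration screen. Cells were seeded at 5 × 10³–4 × 10⁴ cells/well, depending on the line. Compounds were diluted in fresh medium and added at scalar concentrations over 0–1000 µM or 0–100 µM. After 48 h the cells were fixed in situ, stained with sulforhodamine B, and optical density was read. GI50, TGI and LC50 were derived by NCI procedures, and the panel mean is the mean graph midpoint.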

Melanoma cell line [12] = assay: […] against human Melanoma cells incubated for 48 hrs by SRB assay; assay type: functional; details: read-out: LC50 (the source's name); procedure, shortened: as §2
Ovarian cancer cell line [13] = assay: Cytotoxicity against human Ovarian cancer cells incubated for 48 hrs by SRB assay; assay type: functional; procedure, shortened: as §1
Breast cancer cell line [14] = assay: Cytotoxicity against human Breast cancer cells incubated for 48 hrs by SRB assay; assay type: functional; procedure, shortened: as §1
Prostatic carcinoma cell = assay: Cell growth inhibition of human Prostate carcinoma cells incubated for 48 hrs by SRB assay; assay type: functional; procedure, shortened: as §1
CNS carcinoma cell [15] = assay: Cytostatic activity against human CNS carcinoma cells incubated for 48 hrs by SRB assay; assay type: functional; procedure, shortened: as §1
Colon carcinoma cell [16] = assay: Cytostatic activity against human Colon carcinoma cells incubated for 48 hrs by SRB assay; assay type: functional; procedure, shortened: as §1
[17] = tested on: Panel NCI-60 (60 carcinoma cell lines); assay: Cytostatic activity against human Panel NCI-60 (60 carcinoma cell lines) incubated for 48 hrs by SRB assay; assay type: functional; procedure, shortened: as §1
[18] = Cytotoxicity against human Leukemia cancer cells incubated for 48 hrs by SRB assay; assay type: functional; details: Leukemia cell, read-out: LC50 (the source's name); procedure, shortened: as §2

Structure (SMILES)	GI (Melanoma cell line [1])	TGI (Breast cancer cell line [2])	GI (NSCLC)	GI (Renal cancer cell line [3])	GI [4]	GI50 (CNS carcinoma cell [5])	GI (Colon carcinoma cell [6])	GI50 [7]	TGI (Ovarian cancer cell line [8])	GI50 [9]	GI50 (Renal cancer cell line [10])	CC50 (Breast cancer cell line [11])	CC50 (Melanoma cell line [12])	GI (Ovarian cancer cell line [13])	GI (Breast cancer cell line [14])	GI (Prostatic carcinoma cell)	GI (CNS carcinoma cell [15])	TGI (Colon carcinoma cell [16])	GI [17]	CC50 [18]
COc1ccc2c(c1)/C(=C\c1ccc3ccc4ccc(/C=C5/C(=O)N(C)c6ccc(OC)cc65)nc4c3n1)C(=O)N2C	2.14 µM	18.6 µM	2.57 µM	5.89 µM	56.23 µM	3.16 µM	13.49 µM	2.63 µM	28.2 µM	3.16 µM	2.34 µM	3.09 µM	4.79 µM	89.13 µM	64.57 µM	2.57 µM	17.78 µM	6.31 µM	12.88 µM	–
COc1cc2c(c(OC)c1OC)C(=Cc1cc(C(C)(C)C)cc(/C=C3\C(=O)Nc4cc(OC)c(OC)c(OC)c43)c1O)C(=O)N2	1.82 µM	4.9 µM	1.95 µM	4.9 µM	6.03 µM	1.62 µM	8.13 µM	1.95 µM	5.13 µM	2.19 µM	2.19 µM	1.86 µM	3.63 µM	25.12 µM	50.12 µM	1.91 µM	3.31 µM	3.89 µM	4.37 µM	60.3 µM
COc1cc2c(c(OC)c1OC)/C(=C\c1ccc3ccc4ccc(/C=C5/C(=O)Nc6cc(OC)c(OC)c(OC)c65)nc4c3n1)C(=O)N2	18.62 µM	64.6 µM	14.45 µM	74.13 µM	–	13.8 µM	–	12.9 µM	93.3 µM	4.27 µM	26.3 µM	10 µM	85.1 µM	–	–	3.39 µM	67.61 µM	5.23 µM	70.79 µM	–
COc1ccc2c(c1)/C(=C\c1cc(C(C)(C)C)cc(/C=C3/C(=O)N(C)c4ccc(OC)cc43)c1O)C(=O)N2C	1.86 µM	6.17 µM	2.34 µM	8.32 µM	20.42 µM	1.91 µM	16.98 µM	2.24 µM	7.24 µM	2.82 µM	2.51 µM	2.24 µM	3.98 µM	28.18 µM	36.31 µM	3.09 µM	4.9 µM	4.79 µM	6.61 µM	100 µM
O=C1Nc2ccc(F)cc2/C1=C\c1cccc(/C=C2/C(=O)Nc3ccc(F)cc32)c1	1.58 µM	–	1.82 µM	3.47 µM	9.77 µM	1.35 µM	9.33 µM	1.62 µM	–	1.66 µM	1.58 µM	9.33 µM	10.2 µM	32.4 µM	–	1.48 µM	3.24 µM	–	4.47 µM	7.41 µM
O=C1Nc2ccc(Cl)cc2/C1=C\c1ccc2ccc3ccc(/C=C4/C(=O)Nc5ccc(Cl)cc54)nc3c2n1	2.19 µM	29.5 µM	2.57 µM	17.38 µM	83.18 µM	2.15 µM	31.62 µM	2.63 µM	29.5 µM	3.09 µM	2.29 µM	3.09 µM	11.5 µM	69.18 µM	–	2.45 µM	9.33 µM	7.41 µM	18.2 µM	–
COc1cc2c(/C=C3/C(=O)N(C)c4cc5c(cc43)/C(=C\c3c(Cl)[nH]c4cc(C)c(OC)cc34)C(=O)N5C)c(Cl)[nH]c2cc1C	2.34 µM	10 µM	2.19 µM	7.24 µM	5.37 µM	1.82 µM	9.77 µM	2.04 µM	10.7 µM	1.2 µM	1.95 µM	24.6 µM	6.46 µM	45.71 µM	33.11 µM	1.82 µM	7.76 µM	4.17 µM	7.59 µM	42.7 µM
COc1ccc(OC)c2c1NC(=O)/C2=C/c1cccc(/C=C2/C(=O)Nc3c(OC)ccc(OC)c32)c1	7.24 µM	81.3 µM	9.33 µM	81.28 µM	95.5 µM	4.68 µM	–	5.89 µM	69.2 µM	2.69 µM	7.08 µM	5.37 µM	61.7 µM	–	–	5.89 µM	100 µM	63.1 µM	72.44 µM	–
CC[C@]1(O)C[C@H]2CN(CCc3c([nH]c4ccccc34)[C@@](C(=O)OC)(c3cc4c(cc3OC)N(C=O)[C@H]3[C@@](O)(C(=O)OC)[C@H](OC(C)=O)[C@]5(CC)C=CCN6CC[C@]43[C@@H]65)C2)C1 [VINCRISTINE]	0.16 µM	–	0.25 µM	–	–	0.13 µM	–	0.2 µM	–	0.1 µM	0.32 µM	0.32 µM	–	–	–	0.13 µM	–	–	–	–
COc1cc2c(cc1C)NC(=O)/C2=C/c1ccc2ccc3ccc(/C=C4/C(=O)Nc5cc(C)c(OC)cc54)nc3c2n1	6.03 µM	25.7 µM	6.76 µM	29.51 µM	22.91 µM	8.51 µM	46.77 µM	5.13 µM	38.9 µM	2.51 µM	6.31 µM	3.98 µM	17.8 µM	77.62 µM	–	2.95 µM	40.74 µM	10.2 µM	26.3 µM	–
CN(C)c1ccc2[nH]c(Cl)c(/C=C3/C(=O)N(C)c4cc5c(cc43)/C(=C\c3c(Cl)[nH]c4ccc(N(C)C)cc34)C(=O)N5C)c2c1	27.54 µM	–	18.2 µM	–	–	7.08 µM	–	14.5 µM	–	17 µM	9.77 µM	4.17 µM	–	–	–	10.72 µM	–	–	–	–
